Experiments:
KB [1] = assay: Tested in vitro for cytotoxicity against KB human oral epidermoid carcinoma cell line; type: functional, cell-based
In short: (§1)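 Cells were grown in RPMI 1640 with 10% FCS, and the L1210 medium also had 2-mercaptoethanol added. Compound was dissolved in Ca/Mg-free Dulbecco's PBS or saline, diluted in culture medium and applied for 72 h in a CO2 incubator. Cells were fixed in 0.1% glutaraldehyde and stained with 0.01% crystal violet. Dye was extracted in 50% EtOH–25 mM NaH2PO4 and OD read. IC50 is the concentration giving 50% reduction of optical density.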

Mus musculus [2] = assay: In vivo percent inhibition of Lewis Lung Carcinoma cell line in mice at 100 mg/Kg per day (p<0.001) compared with ara-C; type: functional
In short: (§2)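 A 2-mm cube of LLC was implanted s.c. in the backs of 9-week-old male BDF1 mice on day 0, with 7 mice per dose group. Drug in saline was given i.p. once daily on days 1–5 at 0.1 mL/10 g body weight. Tumor weight was measured on day 17. Percent inhibition compares the mean tumor weight of treated mice with vehicle-only controls.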

L1210 [3] = assay: Tested in vitro for cytotoxicity against leukemia L1210 cell line in mouse; type: functional, cell-based; in short: as §1
Mus musculus [4] = assay: In vivo percent inhibition of Lewis Lung Carcinoma cell line in mice at 200 mg/Kg per day (p<0.001) compared with ara-C; type: functional; in short: as §2
[5] = system: KATO III stomach cancer cell line; assay: Tested in vitro for cytotoxicity against KATO III human stomach adenocarcinoma cell line; type: functional, cell-based; in short: as §1
Mus musculus [6] = assay: Tested for in vivo antitumor activity against Lewis Lung Carcinoma cell line in mice and tumor weight change at 200 mg/Kg per day; type: functional; in short: as §2
[7] = system: Lewis lung carcinoma cell line; assay: Tested in vitro for cytotoxicity against LLC Lewis lung carcinoma cell line; type: functional, cell-based; details: Mus musculus; in short: as §1
Mus musculus [8] = assay: Mean body weight change on 5th day at a dose of 200 mg/kg/day; type: functional
In short: (§3)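 LLC fragments were implanted s.c. into male BDF1 mice aged 9 weeks on day 0, with seven animals per dose. Drug dissolved in saline was given intraperitoneally once a day for 5 days, days 1–5. Mean body weight change was recorded on day 5 and on day 17 and compared with saline-vehicle controls.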

Mus musculus [9] = assay: Mean body weight change on 17th day at a dose of 100 mg/kg/day; type: functional; in short: as §3
Mus musculus [10] = assay: Mean body weight change on 17th day at a dose of 200 mg/kg/day; type: functional; in short: as §3
Mus musculus [11] = assay: Mean body weight change on 5th day at a dose of 100 mg/kg/day; type: functional; in short: as §3
Mus musculus [12] = assay: Tested in vivo for antitumor activity against Lewis Lung Carcinoma cell line in mice and tumor weight change at 100 mg/Kg per day; type: functional; in short: as §2
L1210 [13] = assay: tested in vitro for cytotoxicity against L1210 leukemia cell line in mouse; type: functional, cell-based; in short: as §1
[14] = system: KATO III stomach cancer cell line; assay: tested for in vitro cytotoxicity against KATO III human stomach adenocarcinoma cell line; type: functional, cell-based; in short: as §1
[15] = system: Lewis lung carcinoma cell line; assay: tested for in vitro cytotoxicity against LLC Lewis lung carcinoma cell line; type: functional, cell-based; details: Mus musculus; in short: as §1
KB [16] = assay: tested in vitro for cytotoxicity against KB human oral epidermoid carcinoma cell line; type: functional, cell-based; in short: as §1
Mus musculus [17] = assay: In vivo percent inhibition of Lewis Lung Carcinoma cell line in mice at 100 mg/Kg per day (p<0.001) compared with NCDAC; type: functional; in short: as §2
Mus musculus [18] = assay: In vivo percent inhibition of Lewis Lung Carcinoma cell line in mice drug at 200 mg/Kg per day (p<0.001) compared with NCDAC; type: functional; in short: as §2
[19] = system: Lewis lung carcinoma cell line; assay: Tested for in vitro cytotoxicity against LLC Lewis lung carcinoma cell line; type: functional, cell-based; details: Mus musculus; in short: as §1
KB [20] = assay: Tested for in vitro cytotoxicity against KB human oral epidermoid carcinoma cell line; type: functional, cell-based; in short: as §1
L1210 [21] = assay: Tested in vitro for cytotoxicity against L1210 leukemia cell line in mouse
Mus musculus [22] = assay: Tested for in vivo antitumor activity against Lewis Lung Carcinoma cell line in mice and tumor weight change at 100 mg/Kg per day; type: functional; in short: as §2
[23] = system: KATO III stomach cancer cell line; assay: Tested for in vitro cytotoxicity against KATO III human stomach adenocarcinoma cell line; type: functional, cell-based; in short: as §1

`[C-]#[N+][C@@H]1[C@H](n2ccc(N)nc2=O)OC(CO)[C@@H]1O` (stereo partly drawn) showed an IC50 (KB [1]) of 7.9 µM, an Inhibition ratio (Mus musculus [2]) of 61% and an IC50 (L1210 [3]) of 12.6 µM. The Inhibition ratio (Mus musculus [4]) was 60.6%, the IC50 [5] was 90 µM and the Tumor weight (Mus musculus [6]) was 1.09 g. It also gave an IC50 [7] of 4.9 µM, a Weight change (Mus musculus [8]) of 0.2 and a Weight change (Mus musculus [9]) of 2. It also gave a Weight change (Mus musculus [10]) of 2.1, a Weight change (Mus musculus [11]) of 0.4 and a Tumor weight (Mus musculus [12]) of 1.08 g.
In the case of `[C-]#[N+][C@@H]1[C@H](n2ccc(=O)[nH]c2=O)OC(CO)[C@@H]1O` (stereo partly drawn), the IC50 (L1210 [13]) is reported as 34 µM, the IC50 [14] is reported as over 100 µM and the IC50 [15] is reported as over 100 µM. The IC50 (KB [16]) was 36.8 µM.
`Nc1ccn([C@@H]2O[C@H](CO)[C@@H](O)[C@@H]2O)c(=O)n1` [CYTARABINE] gave an Inhibition ratio (Mus musculus [17]) of 83%, an Inhibition ratio (Mus musculus [18]) of 87.7% and a Tumor weight (Mus musculus [6]) of 0.34 g. The IC50 [19] was 5.6 µM, the IC50 (KB [20]) was 0.64 µM and the Weight change (Mus musculus [8]) was -0.1. It also gave a Weight change (Mus musculus [9]) of 0.8, an IC50 (L1210 [21]) of 0.12 µM and a Weight change (Mus musculus [10]) of 0.7. For the same molecule, the Weight change (Mus musculus [11]) was -0.4, the Tumor weight (Mus musculus [22]) was 0.47 g and the IC50 [23] was 0.3 µM.

Source: ChEMBL document CHEMBL1126569, “Nucleosides and nucleotides. 123. Synthesis of 1-(2-deoxy-2-isocyano-beta-D-arabinofuranosyl)cytosine and related nucleosides as potential antitumor agents” (J Med Chem, 1993)
